Compounds with a hit are over-represented: about 1.8% of the library has one in this group of screens.
DNMT1 block: DNMT1 (human) enzyme inhibition | P26358 | DNMT1 molecular beacon, Hinp1I cleavage, fluorescence | inhibition (reported as % activation of signal), % at 10 µM | 360,000 compounds, 0.83% hits; in the data active = inhibition above about 50%
STEP inh: inhibitors of human striatal-enriched phosphatase STEP | AID 588621 | recombinant STEP, OMFP fluorogenic substrate, fluorescence | inhibition, % at 20 µM | 360,000 compounds, 0.25% hits;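 active = inhibition at 20 µM, scaled per plate between control wells, above about 37%, limit read from the data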;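 note: 0% = DMSO with enzyme and substrate and 100% = substrate only without enzyme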
Target sequence (P54829 whole entry, looked up): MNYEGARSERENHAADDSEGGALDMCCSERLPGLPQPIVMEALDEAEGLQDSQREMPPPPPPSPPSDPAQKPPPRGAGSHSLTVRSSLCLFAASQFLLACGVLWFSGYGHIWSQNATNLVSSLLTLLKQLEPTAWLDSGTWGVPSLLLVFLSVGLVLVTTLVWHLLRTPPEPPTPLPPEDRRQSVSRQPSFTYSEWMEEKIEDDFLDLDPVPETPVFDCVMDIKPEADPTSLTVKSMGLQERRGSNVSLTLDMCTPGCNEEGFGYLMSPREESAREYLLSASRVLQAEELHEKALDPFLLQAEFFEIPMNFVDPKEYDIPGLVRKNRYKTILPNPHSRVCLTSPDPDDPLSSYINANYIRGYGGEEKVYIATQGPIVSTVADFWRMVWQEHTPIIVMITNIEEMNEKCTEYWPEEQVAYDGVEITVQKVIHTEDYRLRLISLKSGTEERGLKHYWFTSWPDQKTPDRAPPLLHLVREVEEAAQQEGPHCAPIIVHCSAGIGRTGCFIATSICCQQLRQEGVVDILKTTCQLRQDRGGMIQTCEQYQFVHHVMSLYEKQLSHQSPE
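System: isolated STEP enzyme; schedule: 20 min enzyme reaction at room temperature, protected from light; medium: Bis-Tris buffer pH 6.0, 2.5 mM DTT, 0.005% Tween 20; signal: fluorescence, 480/540 nm; dosing: single compound dose of 20 µM, 1% DMSO final; also added: OMFP substrate, 25 µM final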
SUMO1-SIM PPI: alters human SUMO1 binding to SIM partners. P63165. SUMO1 binding to a labelled peptide, TR-FRET, 1 h. inhibition, % at 20 µM. 360,000 compounds, 0.33% hits. AID 602429; in the data active = inhibition above about 37%
Target sequence (P63165 whole entry, looked up): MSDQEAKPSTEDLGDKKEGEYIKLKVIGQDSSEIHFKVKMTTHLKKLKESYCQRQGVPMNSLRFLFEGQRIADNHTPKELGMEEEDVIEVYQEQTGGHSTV
Scp-1 inhibitor: inhibitors of human Scp-1 phosphatase; Recombinant Scp1, phosphopeptide, malachite green phosphate absorbance; AID 493091; inhibition, % at 20 µM; 340,000 compounds, 0.88% hits; Q9GZU7;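 active = inhibition above about 50% at 20 µM, limit read from the data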;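 note: plate controls were DMSO wells with enzyme for no effect and wells lacking enzyme for full effect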
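Test system: SCP-1 phosphatase catalytic domain, residues 76-261 | Compound dosing: One concentration, 20 µM, with 1.0% DMSO | Schedule: 45 min room-temperature reaction, 5 min colour, 30 min stabiliser | Detection: Absorbance at 630 nm | Read-out basis: % inhibition of SCP-1 phosphate liberation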
LMPTP inh: LMPTP (human) inhibition; P24666; recombinant LMPTP-A, OMFP fluorogenic substrate, fluorescence intensity; inhibition, % at 20 µM; 360,000 compounds, 0.22% hits; AID 651560;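 active = compounds that cut the enzyme signal by at least half of the control window in the single-dose screen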;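 note: plate controls were DMSO wells with enzyme plus substrate for no effect and substrate without enzyme for full effect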
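Buffer or medium: Bis-Tris pH 6.0, DTT, detergent; Assay system: LMPTP-A enzyme; Quantity: 0.625 nM enzyme; Detection: endpoint fluorescence intensity; Times: 50 min dark incubation at room temperature; Controls: substrate-only low control, DMSO enzyme-plus-substrate high control; Doses: single 20 µM dose; Read-out: percent inhibition versus substrate-only and uninhibited controls; Reagent: 400 µM OMFP.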
Starred values were filed as active, the others as inactive; x = no result shown; ! = a repeat was not active.

SMILES | DNMT1 block | STEP inh | SUMO1-SIM PPI | Scp-1 inhibitor | LMPTP inh
COc1ccc(C2NC(=S)NC(C)=C2C(=O)Nc2ccccn2)cc1 (configuration not stated) | 2 | -2 | 57* | -6 | -2
COc1ccc(Nc2nc(-c3ccc4c(c3)NC(=O)CO4)cs2)cc1 | -26 | 0 | -4 | 1 | 54*
CCOC(=O)c1c(C)oc2cc(Br)c(O)c(Br)c12 | -1 | -1 | 45* | -8 | -1
Cc1[nH]n(-c2ccccc2)c(=O)c1C=Nc1ccc(S(=O)(=O)N=C(N)N)cc1 | -3 | -4 | -4 | -2 | -1
O=C(O)CCNc1ccc(NCCC(=O)O)c2c1C(=O)c1ccccc1C2=O | 97* | 96* | 60* | 86* | 72*
CCOc1ccc2c(c1)[N+](C)(C)C(C)(C)C=C2C | -4 | -1 | 2 | 48 | 0
COc1ccc(Cl)cc1Nc1nnc(-c2ccncc2)s1 | 39 | 83* | 96* | 90* | 0
CCOCCCNC(=O)c1ccc(OC2CCN(C(C)=O)CC2)c(OC)c1 | 1 | 8 | 0 | 4 | -3
CCN(CC(=O)NC(C)(C)C)C(=O)c1cccc(S(=O)(=O)N2CC3(C)CC2CC(C)(C)C3)c1 (configuration not stated) | 0 | -4 | 2 | x | -1
Cc1cccc2nc(-c3ccccc3)nc(N[C@@H](CO)c3ccccc3)c12 | -13 | 2 | -3 | -11 | 54*
O=C(O)CC(C(=O)O)N1C(=O)/C(=C/C=C/c2ccco2)SC1=S (configuration not stated) | 79* | 89* | 112* | 88* | 66*
CN1CCC(C)(C(=O)Nc2ccc3c(c2)OCCO3)C1 (configuration not stated) | 3 | 0 | 2 | x | 1
CC(=O)c1ccc(NC(=O)c2ccc(NC(=O)c3ccco3)cc2)cc1 | 32 | 86* | 18 | 39 | 72*
CCNC(=O)C1(C)CCCN(CCOc2ccc(OC)cc2)C1 (configuration not stated) | 1 | -1 | 1 | x | -1
CCN1/C(=C/c2ccc3cc(C)ccc3[n+]2CC)Sc2cc(C)ccc21 | 9 | 4 | -75 | 34 | 50*
COc1ccc(NC(=O)c2c[nH]c(=O)n(-c3ccc(C)c(C)c3)c2=O)c(OC)c1 | 30 | -7 | 43* | -10 | -4
CC(C)(C)OC(=O)N1CCC(C(=O)Nc2cccc(C(=O)N3CCOCC3)c2)CC1 | 1 | -2 | 8 | -8 | -2
CCNc1ccc(S(=O)(=O)N(C)C)cc1[N+](=O)[O-] | 4 | -1 | -15 | 59* | 0
CCN=C(N/N=C/c1ccc([N+](=O)[O-])cc1)SC | 4 | -2 | -22 | 104* | -2
CC1(c2ccc(Cl)cc2Cl)NC(=O)N(CC(=O)Nc2ccc3[nH]c(=O)[nH]c3c2)C1=O (configuration not stated) | -1 | 3 | 54* | -7 | 0
O=C(c1ccc(F)cc1)N1CCOCC1 | 1 | -4 | -1 | -6 | 0
Cc1ccc(-c2nnc(-c3ccc4c(c3)OCO4)o2)cc1 | 8 | -3 | 68* | 8 | 7
CCOc1ccccc1C(=O)NCC(=O)NNC(=O)c1csc(N2CCOCC2)n1 | -2 | -3 | 2 | x | 0
CC1(C)CC(NC(=O)c2ccc(F)cc2)CC(C)(C)N1 | -1 | -2 | -7 | x | -3
CCN1C(=O)[C@@H]2Cc3c([nH]c4ccccc34)C(c3cc(OC)c(OC)c(OC)c3)N2C1=S (some centres not stated) | -1 | -14 | -2 | -8 | 4
SMILES | DNMT1 block | STEP inh | SUMO1-SIM PPI | Scp-1 inhibitor | LMPTP inh
Cc1c(Cl)cccc1NS(=O)(=O)c1ccc2c(c1)C1C=CCC1C(c1ccc(C(=O)O)cc1)N2 (configuration not stated) | 87* | 2 | 50* | 26 | 26
CC(=O)Oc1cc(C(=O)OCC(=O)N2CCc3ccccc3C2)cc(OC(C)=O)c1OC(C)=O | 5 | 6 | 7 | 53* | 2
FC(F)(F)c1ccc(-c2cccc3c2C2CC3CCN2C(=S)NCCc2ccccc2)cc1 (configuration not stated) | 3 | 2 | 2 | x | 3
CCN1/C(=C\C=C(C(C)=O)C(C)=O)Sc2ccccc21 | 11 | 1 | -54 | -7 | 14
O=C(N/N=C/c1cccnc1)c1ccc(Cl)c(Cl)c1 | 0 | -1 | -15 | -13 | -2
O=C(Nc1nccs1)c1cn(-c2ccccc2)nc1-c1ccncc1 | -1 | 4 | 44* | -3 | 1
CN(C)CCNc1cccc2sc3ccc(O)cc3c(=O)c12 | 56* | 1 | -37 | x | 1
CCCn1c(N)c(C(=O)COC(=O)c2cccc(S(=O)(=O)N3CCOCC3)c2)c(=O)[nH]c1=O | 3 | -2 | 1 | -6 | 0
CCOC(=O)CN1C(=O)N[C@@H](c2cccc(F)c2)C(C(=O)OC)=C1C | 6 | 1 | 4 | -4 | -1
COc1ccc(-c2ccc(C(=O)Nc3cccc(NS(C)(=O)=O)c3)c3occc23)c(C)c1 | -16 | -1 | 1 | x | 5
COc1ccc(Cl)cc1NC(=O)CSc1sc2c(O)cc(=O)[nH]c2c1C#N | 12 | 11 | 1 | 41 | 22
COc1ccc(C2=CC3=C(Br)C(=O)C(C)(O)C(=O)C3=CO2)cc1 (configuration not stated) | 7 | -1 | 52* | 0 | -2
O=C1C=C(c2ccccc2)CO1 | 4 | -1 | -7 | -5 | -2
O=C(COc1c(Br)cc(Br)c2cccnc12)Nc1ccccc1F | 33 | 3 | 47* | -11 | 9
O=C1NC(=O)C(c2ccccc2)(c2ccc(O)cc2)N1 (configuration not stated) | 3 | 2 | -2 | -4 | -1
O=C(CCCn1c(SCC(=O)c2ccc(O)c(O)c2)nc2ccccc2c1=O)NCC1CCCO1 (configuration not stated) | 7 | 2 | 6 | -6 | 51*
NC(=O)C1CCN(C(=O)c2ccc3c(=O)n(Cc4ccco4)c(SCc4ccc([N+](=O)[O-])cc4)nc3c2)CC1 | -3 | 0 | -7 | -4 | 1
O=C(NC1CC1)c1cccc(NC(=O)C2CCN(S(=O)(=O)c3ccccc3C(F)(F)F)CC2)c1 | -2 | 1 | 1 | x | -1
O=C(Nc1ccc2c(c1)C(=O)c1ccccc1-2)c1ccccc1 | 46 | 0 | 16 | -12 | 19
Cc1nnc(-c2cccc(Br)c2)c2cn(-c3ccccc3Cl)nc12 | 42 | 1 | -3 | 6 | 1
CCOC(=O)N1CCN(CCC(=O)Nc2ccc(C)c(Br)c2)CC1 | -1 | -6 | 3 | -12 | -1
Cc1sc2cc3c(c(C(=O)c4ccccc4)[n+]2c1C)-c1cccc2cccc-3c12 | x | x | x | 14 | x
CCCC(C)(C)C(=O)N1CCC1(C)C(=O)NS(=O)(=O)c1ccccc1Cl (configuration not stated) | 3 | 2 | 4 | x | 0
O=S(=O)(Nc1ccc(O)c2ncccc12)c1ccccc1F | 59* | 3 | 30 | x | 25

Bioassay records (PubChem BioAssay)
